{"source": "ChEMBL document CHEMBL3352165", "about": "(Eur J Med Chem, 2014)", "key": {"[1]": {"target": "Mast/stem cell growth factor receptor Kit (Homo sapiens, UniProt P10721)", "assay": "Inhibition of c-KIT (unknown origin) by ELISA method", "summary_of_the_method": "(§1)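 Phosphotyrosine ELISA with purified kinase (20 ng) and 5 µM ATP in buffer (50 mM HEPES pH 7.4, 20 mM MgCl2, 0.1 mM MnCl2, 0.2 mM Na3VO4, 1 mM DTT), 1 h at 37 °C, DMSO ≤1%. Detection by PY99 antibody, then HRP anti-mouse IgG with o-phenylenediamine, A490. IC50 by Logit from at least three independent tests.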"}, "[2]": {"target": "T1, Receptor tyrosine-protein kinase erbB-2 (Homo sapiens, UniProt P04626)", "T1 sequence (P04626 whole entry)": "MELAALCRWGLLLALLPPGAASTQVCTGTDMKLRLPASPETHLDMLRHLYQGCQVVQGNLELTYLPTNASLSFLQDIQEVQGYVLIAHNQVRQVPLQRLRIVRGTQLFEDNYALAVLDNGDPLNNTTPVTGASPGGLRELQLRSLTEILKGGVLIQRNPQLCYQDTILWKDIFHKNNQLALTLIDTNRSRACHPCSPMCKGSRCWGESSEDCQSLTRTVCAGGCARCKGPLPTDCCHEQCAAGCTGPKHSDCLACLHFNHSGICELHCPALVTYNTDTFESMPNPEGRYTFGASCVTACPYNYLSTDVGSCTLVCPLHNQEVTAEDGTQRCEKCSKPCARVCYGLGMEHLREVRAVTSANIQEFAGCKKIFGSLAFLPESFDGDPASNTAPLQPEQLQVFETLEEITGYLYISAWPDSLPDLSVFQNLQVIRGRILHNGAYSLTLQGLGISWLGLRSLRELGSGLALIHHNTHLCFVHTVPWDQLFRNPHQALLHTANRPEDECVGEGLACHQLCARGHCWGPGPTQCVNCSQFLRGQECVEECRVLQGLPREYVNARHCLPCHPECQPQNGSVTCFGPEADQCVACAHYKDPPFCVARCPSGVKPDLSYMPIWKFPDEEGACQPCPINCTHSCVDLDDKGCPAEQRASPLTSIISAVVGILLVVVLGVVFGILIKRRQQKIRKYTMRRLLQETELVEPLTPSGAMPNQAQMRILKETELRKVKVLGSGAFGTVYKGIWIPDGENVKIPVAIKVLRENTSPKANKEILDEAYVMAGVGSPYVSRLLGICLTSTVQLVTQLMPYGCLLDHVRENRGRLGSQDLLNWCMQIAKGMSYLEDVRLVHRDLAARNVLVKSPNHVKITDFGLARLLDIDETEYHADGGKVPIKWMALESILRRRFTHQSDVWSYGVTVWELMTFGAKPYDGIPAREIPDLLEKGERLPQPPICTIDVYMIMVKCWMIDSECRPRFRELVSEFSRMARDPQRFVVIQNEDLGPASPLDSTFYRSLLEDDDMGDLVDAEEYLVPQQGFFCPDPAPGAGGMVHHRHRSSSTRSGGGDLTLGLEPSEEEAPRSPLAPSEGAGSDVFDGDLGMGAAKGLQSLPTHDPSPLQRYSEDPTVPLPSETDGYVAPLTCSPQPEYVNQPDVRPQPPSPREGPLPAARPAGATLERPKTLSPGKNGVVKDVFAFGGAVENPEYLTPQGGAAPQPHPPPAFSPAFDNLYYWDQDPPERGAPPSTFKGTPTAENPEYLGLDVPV", "conditions": "BT-474, 0.001 to 1 uM"}, "BT-474 [3]": {"test_system": "BT-474", "assay": "Induction of apoptosis in human BT474 cells at 10 uM incubated for 12 hrs by propidium iodide staining based flow cytometry (reference value: 1%)", "format": "functional"}, "BT-474 [4]": {"test_system": "BT-474", "assay": "Induction of cell cycle arrest in human BT474 cells assessed as accumulation at G2/M phase at 0.01 uM incubated for 12 hrs by propidium iodide staining based flow cytometry (reference value: 14%)", "format": "functional"}, "[5]": {"target": "T2, Epidermal growth factor receptor (Homo sapiens, UniProt P00533)", "T2 sequence (P00533 whole entry)": "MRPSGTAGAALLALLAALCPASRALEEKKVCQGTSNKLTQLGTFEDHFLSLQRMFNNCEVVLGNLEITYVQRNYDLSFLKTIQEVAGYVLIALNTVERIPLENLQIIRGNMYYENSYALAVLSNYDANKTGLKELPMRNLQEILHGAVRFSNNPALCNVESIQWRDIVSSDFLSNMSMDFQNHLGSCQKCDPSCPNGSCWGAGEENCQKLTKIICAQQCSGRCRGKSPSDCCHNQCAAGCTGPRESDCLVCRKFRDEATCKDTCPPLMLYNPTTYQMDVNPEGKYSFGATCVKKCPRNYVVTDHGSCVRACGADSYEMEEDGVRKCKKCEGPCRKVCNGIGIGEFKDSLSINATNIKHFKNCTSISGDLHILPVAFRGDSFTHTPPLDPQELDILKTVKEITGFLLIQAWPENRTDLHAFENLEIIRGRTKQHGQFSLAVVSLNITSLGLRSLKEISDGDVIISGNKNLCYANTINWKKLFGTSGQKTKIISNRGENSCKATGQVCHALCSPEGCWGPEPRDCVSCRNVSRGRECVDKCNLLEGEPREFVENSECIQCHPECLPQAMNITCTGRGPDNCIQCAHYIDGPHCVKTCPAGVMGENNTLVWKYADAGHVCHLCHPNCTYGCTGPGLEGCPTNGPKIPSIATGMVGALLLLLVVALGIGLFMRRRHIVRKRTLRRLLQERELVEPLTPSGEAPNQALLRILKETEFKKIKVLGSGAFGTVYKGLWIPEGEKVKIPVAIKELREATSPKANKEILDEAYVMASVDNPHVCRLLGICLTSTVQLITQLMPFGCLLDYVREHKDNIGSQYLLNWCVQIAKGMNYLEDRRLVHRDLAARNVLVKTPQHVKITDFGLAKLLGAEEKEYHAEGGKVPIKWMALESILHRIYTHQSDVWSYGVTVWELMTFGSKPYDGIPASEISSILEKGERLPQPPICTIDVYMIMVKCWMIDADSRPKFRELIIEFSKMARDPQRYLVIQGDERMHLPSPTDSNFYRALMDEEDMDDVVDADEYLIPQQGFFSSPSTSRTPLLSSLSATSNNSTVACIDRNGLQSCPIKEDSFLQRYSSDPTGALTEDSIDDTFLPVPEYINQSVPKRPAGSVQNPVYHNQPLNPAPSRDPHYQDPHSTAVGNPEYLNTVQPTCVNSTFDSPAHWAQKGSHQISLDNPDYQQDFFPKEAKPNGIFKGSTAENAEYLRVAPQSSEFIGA", "conditions": "A-431, 0.001 to 1 uM"}, "[6]": {"target": "T3, Vascular endothelial growth factor receptor 2 (Homo sapiens, UniProt P35968)", "T3 sequence (P35968 whole entry)": "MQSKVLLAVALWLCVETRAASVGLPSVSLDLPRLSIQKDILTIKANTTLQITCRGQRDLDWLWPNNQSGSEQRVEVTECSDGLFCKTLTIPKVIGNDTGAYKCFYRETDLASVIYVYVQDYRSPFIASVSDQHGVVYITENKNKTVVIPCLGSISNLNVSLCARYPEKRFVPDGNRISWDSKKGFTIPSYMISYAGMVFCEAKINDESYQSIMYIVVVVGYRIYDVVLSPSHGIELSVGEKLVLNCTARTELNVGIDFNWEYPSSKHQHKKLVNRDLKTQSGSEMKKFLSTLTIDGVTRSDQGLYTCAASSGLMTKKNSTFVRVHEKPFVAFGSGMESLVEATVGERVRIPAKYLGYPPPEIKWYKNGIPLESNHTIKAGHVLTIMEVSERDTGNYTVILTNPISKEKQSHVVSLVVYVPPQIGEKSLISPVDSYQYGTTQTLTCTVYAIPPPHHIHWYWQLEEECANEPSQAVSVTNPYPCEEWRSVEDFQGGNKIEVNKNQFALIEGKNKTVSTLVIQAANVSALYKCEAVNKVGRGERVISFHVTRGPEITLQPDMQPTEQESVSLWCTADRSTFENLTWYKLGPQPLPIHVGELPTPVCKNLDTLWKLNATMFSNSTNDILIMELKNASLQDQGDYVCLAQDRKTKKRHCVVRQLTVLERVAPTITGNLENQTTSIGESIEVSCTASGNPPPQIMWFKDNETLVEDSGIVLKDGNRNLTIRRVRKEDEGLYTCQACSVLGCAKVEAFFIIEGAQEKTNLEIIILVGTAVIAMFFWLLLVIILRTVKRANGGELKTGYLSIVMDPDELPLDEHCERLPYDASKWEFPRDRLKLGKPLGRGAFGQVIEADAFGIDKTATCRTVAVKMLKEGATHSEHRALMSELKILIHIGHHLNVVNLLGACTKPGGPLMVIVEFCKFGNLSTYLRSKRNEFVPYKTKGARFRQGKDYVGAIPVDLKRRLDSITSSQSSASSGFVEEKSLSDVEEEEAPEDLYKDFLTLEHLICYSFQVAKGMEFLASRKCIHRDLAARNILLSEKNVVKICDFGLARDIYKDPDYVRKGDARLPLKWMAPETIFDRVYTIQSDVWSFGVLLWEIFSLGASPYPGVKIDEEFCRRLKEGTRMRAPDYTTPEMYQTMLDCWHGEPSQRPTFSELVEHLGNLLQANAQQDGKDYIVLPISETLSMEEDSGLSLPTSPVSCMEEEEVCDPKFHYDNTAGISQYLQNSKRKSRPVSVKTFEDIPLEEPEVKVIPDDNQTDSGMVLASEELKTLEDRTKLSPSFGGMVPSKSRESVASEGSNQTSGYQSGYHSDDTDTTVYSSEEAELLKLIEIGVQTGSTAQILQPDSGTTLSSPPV", "assay": "Inhibition of KDR (unknown origin) by ELISA method", "summary_of_the_method": "as §1"}, "Mus musculus": {"test_system": "Mus musculus", "assay": "Toxicity in human Calu3 cells xenografted BALB/cA mouse assessed as body weight loss at 200 mg/kg, po measured every other day for 21 days", "format": "organism-based, Calu-3", "design": "dose 200 mg/kg, route oral", "conditions": "in vivo, 504 h", "summary_of_the_method": "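Female BALB/cA nude mice, 6–7 weeks old, implanted s.c. on the mid-right flank with 2×10^6 Calu-3 cells in 0.2 ml PBS. At 60–150 mm³ tumour volume, mice randomised into six per treatment group (twelve vehicle controls). Oral dosing in 0.5% CMC aqueous solution with 0.1% Tween-80. Body weight recorded every other day for 21 d.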"}, "cells": {"assay": "cells", "conditions": "Homo sapiens, Calu-3, 72 h"}, "[7]": {"assay": "Mean residence time in Beagle dog at 240 mg/kg, po dosed for 14 days by LC/MS/MS method", "format": "ADME, organism-based, Canis lupus familiaris", "design": "dose 240 mg/kg, route oral", "conditions": "in vivo", "summary_of_the_method": "(§2)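 Beagle dogs (n = 6) dosed by oral gavage at 240 mg/kg daily for 14 consecutive days. Blood taken predose and at 0.25–24 h on days 1 and 14, plasma stored at −20 °C, analysed by validated LC/MS/MS. Half-life and AUC by model-independent methods; Cmax and MRT read from concentration–time data.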"}, "BT-474 [8]": {"test_system": "BT-474", "assay": "Induction of apoptosis in human BT474 cells at 1 uM incubated for 12 hrs by propidium iodide staining based flow cytometry (reference value: 1%)", "format": "functional"}, "[9]": {"target": "T1, Receptor tyrosine-protein kinase erbB-2", "conditions": "BT-474, 0.001 to 1 uM", "remark": "listed apart in the source"}, "BT-474 [10]": {"test_system": "BT-474", "assay": "Induction of cell cycle arrest in human BT474 cells assessed as accumulation at G2/M phase at 1 uM incubated for 12 hrs by propidium iodide staining based flow cytometry (reference value: 14%)", "format": "functional"}, "[11]": {"target": "Platelet-derived growth factor receptor beta (Homo sapiens, UniProt P09619)", "sequence (P09619 whole entry)": "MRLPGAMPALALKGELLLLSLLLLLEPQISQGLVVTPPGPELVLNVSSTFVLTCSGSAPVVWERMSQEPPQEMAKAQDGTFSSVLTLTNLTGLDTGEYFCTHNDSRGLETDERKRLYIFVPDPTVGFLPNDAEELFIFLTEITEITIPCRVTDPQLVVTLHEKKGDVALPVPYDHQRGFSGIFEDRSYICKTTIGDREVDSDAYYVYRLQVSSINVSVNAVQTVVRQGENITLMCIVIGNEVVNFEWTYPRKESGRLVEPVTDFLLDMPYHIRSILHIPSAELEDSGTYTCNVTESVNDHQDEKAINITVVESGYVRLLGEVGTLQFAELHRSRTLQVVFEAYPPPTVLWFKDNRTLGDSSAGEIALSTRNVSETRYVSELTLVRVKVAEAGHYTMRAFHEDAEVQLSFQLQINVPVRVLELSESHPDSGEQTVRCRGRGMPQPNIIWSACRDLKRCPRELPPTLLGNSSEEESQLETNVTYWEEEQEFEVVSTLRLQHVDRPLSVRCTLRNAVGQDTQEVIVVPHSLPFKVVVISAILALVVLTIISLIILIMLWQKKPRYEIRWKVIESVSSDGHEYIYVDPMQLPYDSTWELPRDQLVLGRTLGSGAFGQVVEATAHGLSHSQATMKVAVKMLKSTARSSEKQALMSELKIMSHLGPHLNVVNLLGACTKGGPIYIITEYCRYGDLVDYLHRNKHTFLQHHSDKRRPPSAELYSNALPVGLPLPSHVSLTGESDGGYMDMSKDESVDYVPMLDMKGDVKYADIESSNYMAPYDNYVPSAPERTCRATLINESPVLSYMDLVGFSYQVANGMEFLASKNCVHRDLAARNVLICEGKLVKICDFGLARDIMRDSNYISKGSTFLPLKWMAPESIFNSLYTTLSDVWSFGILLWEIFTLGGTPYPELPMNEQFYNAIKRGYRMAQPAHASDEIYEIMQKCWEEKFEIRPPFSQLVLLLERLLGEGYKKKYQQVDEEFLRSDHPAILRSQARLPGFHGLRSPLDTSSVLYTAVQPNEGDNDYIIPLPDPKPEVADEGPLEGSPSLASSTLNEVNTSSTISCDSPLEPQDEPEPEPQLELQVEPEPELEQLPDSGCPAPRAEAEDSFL", "assay": "Inhibition of PDGFRbeta (unknown origin) by ELISA method", "summary_of_the_method": "as §1"}, "MDA-MB-231": {"test_system": "MDA-MB-231", "assay": "cells", "conditions": "Homo sapiens, MDA-MB-231, 72 h"}, "[12]": {"target": "T3, Vascular endothelial growth factor receptor 2", "assay": "Inhibition of KDR phosphorylation (unknown origin) expressed in human HUVEC at 0.001 to 1 uM incubated for 2 hrs by Western blot method", "format": "cell-based", "summary_of_the_method": "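Cells grown to half-confluence and serum-starved 24 h, then treated 2 h at 0.001, 0.01, 0.1 and 1 µM. Afterwards stimulated at 37 °C with 20 ng/ml SCF-1, PDGF-BB or VEGF as appropriate to the receptor. Phosphorylation assessed by western blot.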"}, "MCF7": {"test_system": "MCF7", "assay": "Cytotoxicity against human MCF7 cells assessed as inhibition of cell growth after 72 hrs by sulforhodamine B assay", "format": "functional, cell-based", "conditions": "MCF7, 72 h", "summary_of_the_method": "(§3)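 Cells grown in RPMI-1640 with 5% FBS and plated at 5.0×10^4/ml. Next day exposed to 0.5–5000 ng/ml for 3 days. Survival read by sulforhodamine B staining. IC50 taken from growth curves; mean of at least three determinations.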"}, "[13]": {"assay": "Antitumor activity against human Calu3 cells xenografted in BALB/cA mouse assessed as tumor growth inhibition at 200 mg/kg, po", "format": "functional", "conditions": "Calu-3, read-out: TGI", "summary_of_the_method": "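Female BALB/cA nude mice, 6–7 weeks old, implanted s.c. on midright side with 2×10^6 Calu-3 cells in 0.2 ml PBS. Grouped at 60–150 mm³ tumour volume (6 per treated group, 12 vehicle). Oral dosing in 0.5% CMC with 0.1% Tween-80. Caliper volume = L×W²×0.5; inhibition = (1 − T/C)×100% on relative tumour volume; weight tracked for 21 d.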"}, "BT-474 [14]": {"test_system": "BT-474", "assay": "Induction of cell cycle arrest in human BT474 cells assessed as accumulation at S phase at 1 uM incubated for 12 hrs by propidium iodide staining based flow cytometry (reference value: 19%)", "format": "functional"}, "[15]": {"assay": "Clearance in Beagle dog at 240 mg/kg, po dosed for 14 days by LC/MS/MS method", "format": "ADME, organism-based, Canis lupus familiaris", "design": "dose 240 mg/kg, route oral", "conditions": "in vivo", "summary_of_the_method": "as §2"}, "[16]": {"target": "T1, Receptor tyrosine-protein kinase erbB-2", "assay": "Inhibition of HER2 (unknown origin) assessed as reduction in autophosphorylation by ELISA method", "summary_of_the_method": "as §1"}, "BT-474 [17]": {"test_system": "BT-474", "assay": "Induction of cell cycle arrest in human BT474 cells assessed as accumulation at G2/M phase at 0.1 uM incubated for 12 hrs by propidium iodide staining based flow cytometry (reference value: 14%)", "format": "functional"}, "[18]": {"target": "T2, Epidermal growth factor receptor", "conditions": "A-431, 0.001 to 1 uM", "remark": "listed apart in the source"}, "MDA-MB-453": {"test_system": "MDA-MB-453", "assay": "cells", "conditions": "Homo sapiens, MDA-MB-453, 72 h"}, "[19]": {"assay": "Cmax in Beagle dog at 240 mg/kg, po administered as single dose measured after 0.25 to 24 hrs post dose by LC/MS/MS method", "format": "ADME, organism-based, Canis lupus familiaris", "design": "dose 240 mg/kg, route oral", "conditions": "in vivo", "summary_of_the_method": "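Single oral gavage of 240 mg/kg to beagle dogs (n = 6). Blood sampled at 0.25–24 h, kept on ice, centrifuged within 1 h (1000 × g, 4 °C, 15 min), plasma stored at −20 °C. Drug quantified by validated LC/MS/MS. AUC0–24 from non-compartmental analysis; Cmax and MRT taken directly from concentration–time data.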"}, "BT-474 [20]": {"test_system": "BT-474", "assay": "Cytotoxicity against human BT474 cells assessed as inhibition of cell growth after 72 hrs by sulforhodamine B assay", "format": "functional, cell-based", "conditions": "BT-474, 72 h", "summary_of_the_method": "as §3"}, "[21]": {"assay": "Cmax in Beagle dog at 240 mg/kg, po dosed for 14 days by LC/MS/MS method", "format": "ADME, organism-based, Canis lupus familiaris", "design": "dose 240 mg/kg, route oral", "conditions": "in vivo", "summary_of_the_method": "as §2"}, "[22]": {"assay": "Tmax in Beagle dog at 240 mg/kg, po dosed for 14 days by LC/MS/MS method", "format": "ADME, organism-based, Canis lupus familiaris", "design": "dose 240 mg/kg, route oral", "conditions": "in vivo", "summary_of_the_method": "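Beagle dogs (n = 6) given 240 mg/kg daily by oral gavage for 14 consecutive days. On days 1 and 14, blood taken predose and at 0.25–24 h post-dose. Plasma held at -20 °C, then quantified by validated LC/MS/MS. Tmax taken directly from the plasma concentration-time data.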"}}, "note": "Calls of active or inactive are those of the source. No cut-off for these calls is given here."}
{"smiles": "CN(C)[C@H](CS(C)(=O)=O)c1ccc(-c2ccc3ncnc(Nc4ccc(OCc5cccc(F)c5)c(Cl)c4)c3c2)o1", "values": [{"measurement": "IC50", "setting": "[1]", "value": "> 200000", "unit": "nM"}, {"measurement": "inhibition", "setting": "[2]", "value": "Dose-dependent effect"}, {"measurement": "Activity", "setting": "BT-474 [3]", "value": 11, "unit": "%"}, {"measurement": "Activity", "setting": "BT-474 [4]", "value": 14, "unit": "%"}, {"measurement": "inhibition", "setting": "[5]", "value": "Dose-dependent effect"}, {"measurement": "IC50", "setting": "[6]", "value": "> 200000", "unit": "nM"}, {"measurement": "Activity", "setting": "Mus musculus", "value": "Non-toxic"}, {"measurement": "IC50", "setting": "cells", "value": 230, "unit": "nM"}, {"measurement": "MRT", "setting": "[7]", "value": 6.6, "unit": "h"}, {"measurement": "Activity", "setting": "BT-474 [8]", "value": 5, "unit": "%"}, {"measurement": "inhibition", "setting": "[9]", "value": "Dose-dependent effect"}, {"measurement": "Activity", "setting": "BT-474 [10]", "value": 12, "unit": "%"}, {"measurement": "IC50", "setting": "[11]", "value": "> 200000", "unit": "nM"}, {"measurement": "IC50", "setting": "MDA-MB-231", "value": 95300, "unit": "nM"}, {"measurement": "inhibition", "setting": "[12]", "value": "inactive"}, {"measurement": "IC50", "setting": "MCF7", "value": 5670, "unit": "nM"}, {"measurement": "inhibition in vivo at 200 mg/kg", "setting": "[13]", "value": 83, "unit": "%"}, {"measurement": "Activity", "setting": "BT-474 [14]", "value": 6, "unit": "%"}, {"measurement": "CL/F", "setting": "[15]", "value": 432, "unit": "mL/min"}, {"measurement": "IC50", "setting": "[16]", "value": 0.5, "unit": "nM"}, {"measurement": "Activity", "setting": "BT-474 [17]", "value": 11, "unit": "%"}, {"measurement": "inhibition", "setting": "[18]", "value": "Dose-dependent effect"}, {"measurement": "IC50", "setting": "MDA-MB-453", "value": 260, "unit": "nM"}, {"measurement": "Cmax", "setting": "[19]", "value": 3100, "unit": "ng/mL"}, {"measurement": "IC50", "setting": "BT-474 [20]", "value": 28.8, "unit": "nM"}, {"measurement": "Cmax", "setting": "[21]", "value": 2900, "unit": "ng/mL"}, {"measurement": "Tmax", "setting": "[22]", "value": 4.5, "unit": "h"}]}
